Bioassay records deposited in PubChem by Johns Hopkins Ion Channel Center.
The list is not random: actives were taken first. Their share in the collection is about 3.7%.
KCNK3 block: human KCNK3 channel inhibitors, primary screen, CHO cells, FluxOR thallium flux, B-score; B-score at 10 µM; FluxOR fluorescence; hits give low values; AID 602410, 2012; Potassium channel subfamily K member 3 (Homo sapiens), O14649; 0.84% of 340,000 active;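 active = B-score under library mean minus 4 SD, starting fluorescence ratio at most library mean plus 5 SD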;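 also: more negative B-score means stronger inhibition of thallium flux through KCNK3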
KCNQ1 act: potentiators or activators of KCNQ1 channel, primary screen, cell-based, thallium flux, high-throughput; Potassium voltage-gated channel subfamily KQT member 1 (Homo sapiens), P51787; CHO-K1 KCNQ1, thallium flux FluxOR fluorescence; hits give high values; B-score at 10 µM; 0.35% of 310,000 active; AID 2648, 2010;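 active = fluorescence ratio B-score, a plate-corrected score, at least three library SD, with initial intensity B-score within 5 SD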
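Material: CHO-K1 cells stably expressing KCNQ1. Medium: assay buffer for compound exposure, DMSO matched across wells. Reagent: K+/Tl+ depolarizing stimulus. Compound dosing: single-concentration screen. Times: 37 °C overnight plating, 90-min dark dye load, 20-min compound pretreatment. Technique: FluxOR Tl+ flux fluorescence.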
KCNQ1 block: inhibitors of human KCNQ1 channel, primary screen, cell-based, thallium flux, high-throughput | Potassium voltage-gated channel subfamily KQT member 1 (Homo sapiens), P51787 | CHO-K1 KCNQ1, FluxOR thallium flux fluorescence; hits give high values | B-score at 10 µM | 1.3% of 310,000 active;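 active = compounds whose thallium flux B-score, printed positive for inhibition, exceeds three library SD while starting fluorescence stays within three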;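 also: channel opened by potassium depolarization with thallium stimulus after 20 min compound exposure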
Kir21 inh: inhibitors of mouse Kir2.1 inward-rectifier potassium channel. Inward rectifier potassium channel 2 (Mus musculus), P35561. HEK293-Kir2.1, FluxOR thallium flux fluorescence; hits give low values. B-score at 10 µM. 0.85% of 310,000 active;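 active = fluorescence ratio B-score at or below minus 3 SD of library scores, with starting-brightness B-score within 2 SD, cut at about -4.2 in these data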;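 also: channel flux triggered by added potassium and thallium sulfate stimulus; B-score of peak minus minimum fluorescence over baseline after thallium stimulus; more negative B-score means stronger Kir2.1 block with less thallium influx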
hERG rescue: hERG rescue from dofetilide block, primary screen, cell-based, CHO-hERG, FluxOR thallium flux, dofetilide IC70; Voltage-gated inwardly rectifying potassium channel KCNH2 (Homo sapiens), Q12809; dofetilide IC70 present; activation (rescue from dofetilide block), less the hit threshold, % at 10 µM; 0.51% of 310,000 active; AID 1511, 2009;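 active = activation above the mean of controls blocked by dofetilide plus 5 SD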;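 also: thallium influx through hERG after potassium depolarization seen as dye fluorescence rise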
KCNK9 block: KCNK9 potassium channel inhibitors, primary screen, HEK293 cells, thallium flux. B-score at 10 µM. Potassium channel subfamily K member 9 (Homo sapiens), Q9NPC2. FluxOR thallium flux fluorescence; hits give low values. 1.2% of 310,000 active;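 active = ratio B-score over 3 SD below the library mean, with starting fluorescence within 5 SD of its mean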;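 also: negative B-score means less thallium flux so channel inhibition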
Numbers without * were called inactive; i = inactive; . = not tested or not shown.

SMILES | KCNK3 block | KCNQ1 act | KCNQ1 block | Kir21 inh | hERG rescue | KCNK9 block
CC1=C(C(=O)OCCc2ccccc2)C(c2ccsc2)NC(=O)N1C (stereo not drawn) | i | i | i | -5.6* | -11.4 | i
O=C(NC1CCN(Cc2ccc(Cl)c(Cl)c2)CC1)c1ccccc1 | i | i | i | -1.39 | -3.1 | i
COc1ccccc1N(CC(=O)Nc1ccccc1C(=O)N1CCOCC1)S(C)(=O)=O | i | i | i | -1.53 | -3.9 | i
CCN(CC(=O)Nc1cc(Cl)ccc1C)c1ncnc2sc(C)c(C)c12 | i | i | i | 0.01 | -11.2 | -6.62*
CCN1CCCC(OC(=O)c2cc(-c3ccccc3Cl)nc3ccccc23)C1 (stereo not drawn) | i | i | i | -3.68 | -11.0 | -6.66*
CCOC(=O)C1(CCOc2ccccc2)CCN(Cc2ccc(O)c(OC)c2)CC1 | i | i | i | -0.65 | -13.7 | i
O=C(Cc1cccc2ccccc12)Nc1nc(-c2cccc([N+](=O)[O-])c2)cs1 | i | i | i | -0.86 | -10.8 | i
CC(CCc1ccccc1)NC(=O)CNc1cccc([N+](=O)[O-])c1 (stereo not drawn) | i | i | i | -4.67* | -11.8 | i
CCOc1ccc(OCC)c(NC(=O)CN2CCN(c3cccc(C)c3)CC2)c1 | i | i | i | 1.1 | -5.9 | i
S=C(Nc1ccc(Cl)cc1)NC1CC2CCC(C1)N2Cc1ccccc1 (stereo not drawn) | i | i | i | -4.65* | -10.2 | i
COc1ccc(N2CCN(C(=O)CCS(=O)(=O)c3ccc4c(c3)NC(=O)CO4)CC2)cc1 | i | i | i | -0.02 | -3.2 | i
C1CC(=NN=C2CCSCC2)CCS1 | i | . | . | . | . | .
CCC(C(=O)NCCC1=CCCCC1)c1ccccc1 (stereo not drawn) | i | i | i | -5.64* | -5.7 | i
O=C(NC(=S)Nc1ccccc1N1CCCC1)c1ccc([N+](=O)[O-])cc1 | i | 8* | i | -0.11 | 8.1* | i
CC(CCc1ccccc1)NC(=O)CN(C)Cc1ccccc1F (stereo not drawn) | i | i | i | -0.38 | -7.1 | i
COc1ccc(OCCOCCN2CCN(C)CC2)cc1 | i | i | i | 0.72 | -2.1 | i
Cn1nc(C(F)(F)F)cc1-c1ccc(/C=C(\C#N)C(=O)c2ccccc2)s1 | i | i | 8* | 0.03 | -4.4 | i
COc1cc2nc(Nc3ccc(F)cc3)nc(N)c2cc1OC | i | i | i | -5.9* | -4.9 | i
C#CCN1C(=O)S/C(=C/C=C/c2ccc(N(C)C)cc2)C1=O | i | . | . | . | . | .
O=C(NC(=S)Nc1ccccc1N1CCCCC1)c1ccc(-c2cccc([N+](=O)[O-])c2)o1 | i | i | i | 0.59 | -8.7 | i
O=[N+]([O-])c1c(Nc2ccccn2)cc(Cl)c2nonc12 | i | i | 11* | 0.32 | -12.4 | -6.88*
COc1ccc(O)c(CN2CCC(n3nccc3NC(=O)CCOc3ccccc3)CC2)c1 | i | i | i | -0.12 | -11.2 | i
CCCNC(=O)c1onc(CSc2ccccc2)c1C(=O)NCCC | i | i | i | 0.29 | -11.1 | i
COC(=O)C1=C(C)N=C2SCCC(=O)N2C1c1cc(Br)ccc1OC (stereo not drawn) | i | i | i | -0.29 | -9.8 | i
Cc1ccc(C)c2[nH]c(=O)c(CN(Cc3ccc4c(c3)OCO4)Cc3nnnn3Cc3ccco3)cc12 | -9.41* | i | i | 1.92 | -11.3 | -7.06*
SMILES | KCNK3 block | KCNQ1 act | KCNQ1 block | Kir21 inh | hERG rescue | KCNK9 block
CCOc1ccccc1CNCc1ccc(C(=O)O)cc1 | i | i | i | -1.54 | -2.1 | i
CC(/C=C1\SC(=S)N(CC(=O)O)C1=O)=C\c1ccccc1 | i | i | i | 2.07 | -4.6 | i
O=C(NC(=S)N1CCN(C/C=C/c2ccccc2)CC1)c1cccnc1 | i | i | i | -0.38 | -9.8 | i
CC(C)CC(=O)N1CCN(Cc2ccc(C(F)(F)F)cc2)CC1 | i | i | i | -0.26 | -1.8 | i
Cc1ccc(C(C)C)c(OCCCN2C(=O)NC(C)(C)C2=O)c1 | i | i | i | -2.5 | -15.2 | i
CC(/C=C(\NC(=O)c1ccccc1)C(=O)N=Nc1c(O)[nH]c2ccc(C)cc12)=C\c1ccccc1 | i | i | 6* | 0.07 | -22.8 | i
N#C/C(=N\Nc1ccccc1F)c1nc(-c2ccccc2)cs1 | i | i | i | -0.02 | 18.1* | i
O=C(COC(=O)CCCc1nc2ccccc2s1)NC(=O)NCc1ccco1 | i | i | i | -0.06 | 6.4* | i
CCn1cc(SCC(=O)NC2CCCC2)c2ccccc21 | i | i | i | -4.78* | -5.6 | i
Cc1cccc(NC(=O)COC(=O)CSc2ccccc2)c1C | i | . | . | . | . | .
CCOC(=O)C1=C(C)NC(SC)=C(C#N)C1CC(C)C (stereo not drawn) | i | i | i | -7.08* | -8.4 | i
O=[N+]([O-])c1cccc(N(CC2CO2)S(=O)(=O)c2ccccc2)c1 (stereo not drawn) | i | i | i | -4.71* | -3.5 | i
O=C(Nc1ccc([N+](=O)[O-])cc1)Nc1ccc(Cl)cc1F | i | i | 14* | -0.52 | -16.1 | i
CCOc1ccc2oc(C(=O)OCC(=O)N3CC(C)OC(C)C3)c(C)c2c1 (stereo not drawn) | i | . | . | . | . | .
Cc1ccc(Cl)c(OCC(=O)NCC(c2cccs2)N2CCOCC2)c1 (stereo not drawn) | i | i | i | -7.85* | -13.7 | i
Cc1cc(C)c2cc(C#N)c(N3CCCN(C(=S)NCCCN(C)C)CC3)nc2c1 | i | i | i | -6.6* | -13.4 | i
COc1cc(Cl)c(CN2CCCC(CO)(Cc3ccccc3)C2)cc1OC (stereo not drawn) | i | i | i | -2.52 | -4.7 | i
CCCC(C)NCC(=O)Nc1ccccc1-c1ccccc1 (stereo not drawn) | i | i | i | -4.51* | -4.7 | i
CNc1nc(NCc2ccccc2)c2ccccc2n1 | i | i | i | -5.4* | -7.6 | i
